{"source": "paper PMC4298165", "about": "(Cell, 2014)", "key": {"TRiC": {"test_system": "TRiC", "assay": "Crosslinking-mass spectrometry", "assay_type": "binding", "details": "DSS crosslinking, trypsin, tandem MS, xQuest", "summary_of_the_method": "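Intact TRiC crosslinked with DSS to full-length actin, tubulin or HIV Gag. Crosslinked samples were trypsin-digested and enriched for crosslinked species before MS. Crosslink sites on CCT subunits were mapped onto the apical-domain structure.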"}, "ApiCCT3 [1]": {"test_system": "ApiCCT3", "assay_type": "binding", "details": "15N-1H HSQC"}, "endogenous TRiC": {"test_system": "endogenous TRiC", "assay": "Biotin affinity isolation from HEK293 extracts and TRiC immunoblot", "assay_type": "binding, human", "details": "biotinylated peptide, HEK293 extract, immunoblot against CCT5 and CCT2"}, "CCT3": {"test_system": "CCT3", "details": "cited from earlier work"}, "ApiCCT3 [2]": {"test_system": "ApiCCT3", "assay": "NMR chemical-shift mapping, 15N-labeled p6 with unlabeled ApiCCT3", "assay_type": "binding", "details": "15N-1H HSQC, 0, 2.5, 5 and 10-fold excess ApiCCT3", "summary_of_the_method": "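Recombinant p6 was expressed with 15N/13C isotope labeling and purified. Chemical-shift mapping used 300 µM protein samples on an 800 MHz spectrometer with a cryogenic probe.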"}, "intact purified TRiC": {"test_system": "intact purified TRiC", "assay": "NMR chemical shift perturbation of 15N p6 with intact purified TRiC", "assay_type": "binding", "details": "Fig. S4D"}, "[3]": {"biological_target": "T1, apical domain of CCT3 (ApiCCT3) (UniProt P49368 210-380)", "T1 sequence (looked up)": "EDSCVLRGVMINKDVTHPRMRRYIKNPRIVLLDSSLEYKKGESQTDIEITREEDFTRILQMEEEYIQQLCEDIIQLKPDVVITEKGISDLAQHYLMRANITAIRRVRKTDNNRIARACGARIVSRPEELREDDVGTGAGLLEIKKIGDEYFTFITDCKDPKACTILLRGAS", "assay": "SPR"}, "p6": {"test_system": "p6", "assay": "SPR kinetics of ApiCCT3 alanine mutants on immobilized p6", "assay_type": "binding, HIV", "details": "31 surface-exposed residues substituted"}}, "data": [{"molecule": "actin", "values": [{"measurement": "location of heterotypic TRiC crosslinks", "setting": "TRiC", "result": "localized to substrate determinants previously implicated in TRiC binding"}]}, {"molecule": "p6: 54 amino acid long HIV protein p6 (LQSRPEPTAPPEESFRSGVETTTPPQKQEPIDKELYPLTSLRSLFGNDPSSQ)", "values": [{"measurement": "chemical shift perturbation of 15N-ApiCCT3", "setting": "ApiCCT3 [1]; 300 µM protein sample, 800 MHz, 0, 5, 10, 20-fold excess p6 (Fig. 2)", "result": "concentration-dependent shifts in a specific subset of peaks"}, {"measurement": "number of ApiCCT3 peaks perturbed weakly", "setting": "ApiCCT3 [1]; > 0.1 p.p.m.", "result": 4, "unit": "peaks"}, {"measurement": "number of ApiCCT3 peaks strongly perturbed", "setting": "ApiCCT3 [1]; > 0.2 p.p.m.", "result": 5, "unit": "peaks"}, {"measurement": "binding to endogenous TRiC", "setting": "endogenous TRiC", "result": "bound TRiC"}, {"measurement": "association with CCT3", "setting": "CCT3", "result": "associate directly with subunit CCT3 of TRiC"}, {"measurement": "chemical shift perturbation of 15N-p6 by ApiCCT3", "setting": "ApiCCT3 [2]", "result": "concentration-dependent chemical shift perturbation in a subset of peaks"}, {"measurement": "chemical shift perturbation of 15N p6 by intact TRiC", "setting": "intact purified TRiC", "result": "the same subset of p6 residues was affected upon addition of intact TRiC"}]}, {"molecule": "HIV protein p6 (natural protein) LQSRPEPTAPPEESFRSGVETTTPPQKQEPIDKELYPLTSLRSLFGNDPSSQ", "values": [{"measurement": "Kd", "setting": "[3]", "result": "250 to 500", "unit": "nM"}]}, {"molecule": "Y274A (protein) MMGHRPVLVLSQNTKRESGRKVQSGNINAAKTIADIIRTCLGPKSMMKMLLDPMGGIVMTNDGNAILREIQVQHPAAKSMIEISRTQDEEVGDGTTSVIILAGEMLSVAEHFLEQQMHPTVVISAYRKALDDMISTLKKISIPVDISDSDMMLNIINSSITTKAISRWSSLACNIALDAVKMVQFEENGRKEIDIKKYARVEKIPGGIIEDSCVLRGVMINKDVTHPRMRRYIKNPRIVLLDSSLEYKKGESQTDIEITREEDFTRILQMEEEAIQQLCEDIIQLKPDVVITEKGISDLAQHYLMRANITAIRRVRKTDNNRIARACGARIVSRPEELREDDVGTGAGLLEIKKIGDEYFTFITDCKDPKACTILLRGASKEILSEVERNLQDAMQVCRNVLLDPQLVPGGGASEMAVAHALTEKSKAMTGVEQWPYRAVAQALEVIPRTLIQNCGASTIRLLTSLRAKHTQENCETWGVNGETGTLVDMKELGIWEPLAVKLQTYKTAVETAVLLLRIDDIVSGHKKKGDDQSRQGGAPDAGQE", "values": [{"measurement": "impact of Ala substitution in ApiCCT3 on p6 binding", "setting": "p6", "result": "no impact on p6 binding"}]}, {"molecule": "tubulin: full length physiological substrate of TRiC (protein) MREIIHISTGQCGNQIGAAFWETICGEHGLDFNGTYHGHDDIQKERLNVYFNEASSGKWVPRSINVDLEPGTIDAVRNSAIGNLFRPDNYIFGQSSAGNVWAKGHYTEGAELVDSVMDVIRREAEGCDSLQGFQITHSLGGGTGSGMGTLLISKIREEFPDRMMATFSVLPSPKTSDTVVEPYNATLSVHQLVEHSDETFCIDNEALYDICQRTLKLNQPSYGDLNNLVSSVMSGVTTSLRYPGQLNSDLRKLAVNLVPFPRLHFFMVGYAPLTAIGSQSFRSLTVPELTQQMFDAKNMMAAADPRNGRYLTVAAFFRGKVSVKEVEDEMHKVQSKNSDYFVEWIPNNVQTAVCSVAPQGLDMAATFIANSTSIQELFKRVGDQFSAMFKRKAFLHWYTSEGMDELEFSEAESNMNDLVSEYQQYQEATVEDDEEVDENGDFGAPQNQDEPITENFE", "values": [{"measurement": "crosslinks to TRiC subunits", "setting": "TRiC", "result": "crosslinked to multiple TRiC subunits through specific regions in the polypeptide"}, {"measurement": "location of heterotypic TRiC crosslinks", "setting": "TRiC", "result": "localized to substrate determinants previously implicated in TRiC binding"}]}]}
